From publication PMC10922102 (Cell chemical biology, 2023)

What was measured:
HBL-1 cells [1] = assay: Folate cytotoxicity dependence; assay type: cell-based, human
[2] = biological target: T1, recombinant human DHFR•NADPH complex (Homo sapiens, UniProt P00374); assay: Fluorescence polarization; assay type: binding
T1 sequence (P00374 1-187): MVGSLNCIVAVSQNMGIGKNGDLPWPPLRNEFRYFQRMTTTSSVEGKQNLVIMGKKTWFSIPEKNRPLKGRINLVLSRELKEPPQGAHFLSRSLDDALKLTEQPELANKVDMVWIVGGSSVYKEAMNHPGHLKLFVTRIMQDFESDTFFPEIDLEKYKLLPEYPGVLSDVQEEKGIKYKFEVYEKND

DHFR-HiBiT = biological target: T2, DHFR-HiBiT (Homo sapiens, UniProt P00374); assay: DHFR HiBiT assay; assay type: cell-based; settings: for Emax: HBL1, read-out: Assay max response (%); for Degradation potency (pDC50): DHFR-HiBiT, 24 h, 30°C, mean ±SD, three independent experiments, ND = not determined (inactive)
T2 sequence (P00374 1-187): T1 sequence (P00374 1-187)

HBL-1 cells [3] = settings: human, 72 h
HEK-293 cells = assay: Live-cell imaging of cell growth; assay type: cell-based, human; settings: live-cell imaging over 120 h
HBL-1 cells [4] = assay: Targeted metabolomics; assay type: cell-based, human; settings: folate-replete media, 0.1 or 0.5 μM, 24 h
Procedure, shortened: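 HBL-1 cells were expanded in RPMI 1640 with 1 mM HEPES, 100 U/mL penicillin, 100 µg/mL streptomycin and 10% FBS at 37 °C, 5% CO2. Metabolites were eluted by LC-MS/MS gradient. Buffer A was acetonitrile and Buffer B was 5% acetonitrile with 20 mM ammonium acetate, pH 9.0. The gradient started at 85% A and fell to 50% A by 17 min.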

[5] = system: MTX sensitive (MTX^S) HBL-1 cells; assay: Cell viability of MTX sensitive; assay type: cell-based; settings: Homo sapiens, HBL1, read-out: EC50, cell viability
in vitro = settings: human
[6] = system: MTX resistant (MTX^R) HBL-1 cells; assay: Cell viability of MTX resistant; assay type: cell-based, human
HBL-1 cells [7] = assay: cells; settings: Homo sapiens, HBL1, read-out: EC50 in MTX-sensitive HBL-1 cells
cellular DHFR = biological target: T3, cellular DHFR (Homo sapiens, UniProt P00374); assay: Label-free quantitative proteomics of HBL-1 cells; assay type: cell-based; settings: 1 μM, 24 h
T3 sequence (P00374 1-187): T1 sequence (P00374 1-187)

DHFR = biological target: T4, DHFR (Homo sapiens, UniProt P00374); assay: Western blot analysis of cellular DHFR; assay type: cell-based
T4 sequence (P00374 1-187): T1 sequence (P00374 1-187)

MOLT-4 cells = assay: CellTiter-Glo cytotoxicity in MOLT-4 cells; assay type: cell-based, human

Row | Structure (SMILES) | IC50 [2] | Emax (DHFR-HiBiT) | EC50 at 72 h (in vitro) | Degradation potency (pDC50) (DHFR-HiBiT; HBL-1 cells) | Cytotoxicity efficacy (viability, %CTG) (HBL-1 cells [3]) | other results
1 | CN(Cc1cnc2nc(N)nc(N)c2n1)c1ccc(C(=O)N[C@@H](CCC(=O)O)C(=O)O)cc1 [MTX, 1, Methotrexate, reference compound] |  |  | 61.7 nM |  | −68.7 ±5.7% | increase of cytotoxicity in folate-depleted vs. folate-containing media (HBL-1 cells [1]): < 2 fold; effect on cellular confluence (HEK-293 cells): reduced cellular confluence beginning after 48 h of treatment; cellular dUMP levels (HBL-1 cells [4]): significant increase in dUMP levels; EC50 [5]: 45.2 nM; EC50 ([6]; Homo sapiens, HBL1, 240 h, read-out: EC50, cell viability): 4640 nM; EC50 (HBL-1 cells [7]): < 100 nM
2 | CN(Cc1cnc2nc(N)nc(N)c2n1)c1ccc(C(=O)N[C@@H](CC(F)C(=O)O)C(=O)O)cc1 (stereo partly drawn) [FMTX, 2, (2S)-2-(4-(((2,4-diaminopteridin-6-yl)methyl)(methyl)amino)benzamido)-4-fluoropentanedioic acid, reference compound] | 93.3 nM | 53.9 ± 5.2% | 1050 nM |  | −65.7 ±5.7% | effect on cellular confluence (HEK-293 cells): reduced cellular confluence beginning after 48 h of treatment
3 | CN(Cc1cnc2nc(N)nc(N)c2n1)c1ccc(C(=O)N[C@@H](CCC(=O)NCCOCCOCCOCCNC(=O)COc2cccc3c2C(=O)N(C2CCC(=O)NC2=O)C3=O)C(=O)O)cc1 (stereo partly drawn) [Compound 3, (19S)-19-(4-(((2,4-diaminopteridin-6-yl)methyl)(methyl)amino)benzamido)-1-((2-(2,6-dioxopiperidin-3-yl)-1,3-dioxoisoindolin-4-yl)oxy)-2,16-dioxo-6,9,12-trioxa-3,15-diazaicosan-20-oic acid] | 43.7 nM | -40.6 ± 1.8% | 2820 nM | 6.27 ±0.21 | −72.1 ±7.9% | DHFR concentration in the HiBiT assay, % of DMSO control (DHFR-HiBiT; 24 h treatment, HBL-1 cells): ~ 40%; CTG cytotoxicity compared to PROTAC 4 (MOLT-4 cells): more cytotoxic than PROTAC 4 by an order of magnitude; cytotoxicity compared to PROTAC 4 (HBL-1 cells [3]): an order of magnitude improvement in cytotoxicity when compared to PROTAC 4
4 | CN(Cc1cnc2nc(N)nc(N)c2n1)c1ccc(C(=O)NC(CCC(=O)O)C(=O)NCCCCCCCCNc2cccc3c2C(=O)N(C2CCC(=O)NC2=O)C3=O)cc1 (centres unmarked) [VSTX-αE3L, 8, 4-(4-(((2,4-diaminopteridin-6-yl)methyl)(methyl)amino)benzamido)-5-((8-((2-(2,6-dioxopiperidin-3-yl)-1,3-dioxoisoindolin-4-yl)amino)octyl)amino)-5-oxopentanoic acid] | 7240 nM | 21.2 ± 2.5% |  |  | −2.0 ±16.2% | cytotoxicity in folic acid-free, replete and rescue conditions (HBL-1 cells [1]): showed no cytotoxicity; change of cellular DHFR-HiBiT level (DHFR-HiBiT; HBL-1 cells): did not lead to appreciable changes in DHFR-HiBiT concentration

Further lines, with some results ahead:

Row | IC50 [2] | Emax (DHFR-HiBiT) | EC50 at 72 h (in vitro) | Degradation potency (pDC50) (DHFR-HiBiT; HBL-1 cells) | Structure (SMILES) | Cytotoxicity efficacy (viability, %CTG) (HBL-1 cells [3]) | other results
5 | 25.1 nM | 39.3 ± 6.6% |  |  | CN1C(=O)CCC(N2C(=O)c3cccc(NCCCCCCCCNC(=O)CC[C@H](NC(=O)c4ccc(N(C)Cc5cnc6nc(N)nc(N)c6n5)cc4)C(=O)O)c3C2=O)C1=O (stereo partly drawn) [VSTX-IE3L, 7, N2-(4-(((2,4-diaminopteridin-6-yl)methyl)(methyl)amino)benzoyl)-N5-(8-((2-(1-methyl-2,6-dioxopiperidin-3-yl)-1,3-dioxoisoindolin-4-yl)amino)octyl)-L-glutamine] | 6.2 ±4.4% | cytotoxicity in folic acid-free, replete and rescue conditions (HBL-1 cells [1]): did not exhibit appreciable toxicity in any of the conditions; change of cellular DHFR-HiBiT level (DHFR-HiBiT; HBL-1 cells): increase in cellular DHFR-HiBiT
6 | 85.1 nM | -70.1 ± 0.4% | 21400 nM | 6.43 ±0.18 | CN(Cc1cnc2nc(N)nc(N)c2n1)c1ccc(C(=O)N[C@@H](CCC(=O)NCCCCCCCCNc2cccc3c2C(=O)N(C2CCC(=O)NC2=O)C3=O)C(=O)O)cc1 (stereo partly drawn) [Versortrexate (VSTX), 6, N2-(4-(((2,4-diaminopteridin-6-yl)methyl)(methyl)amino)benzoyl)-N5-(8-((2-(2,6-dioxopiperidin −3-yl)-1,3-dioxoisoindolin-4-yl)amino)octyl)-L-glutamine] | −45.7 ±26.9% | 
7 |  | -71.9 ± 2.1% | 5750 nM | 7.56 ±0.29 | COC(=O)[C@H](CCC(=O)NCCCCCCCCNc1cccc2c1C(=O)N(C1CCC(=O)NC1=O)C2=O)NC(=O)c1ccc(N(C)Cc2cnc3nc(N)nc(N)c3n2)cc1 (stereo partly drawn) [VSTX-ME, 9, Methyl N2-(4-(((2,4-diaminopteridin-6-yl)methyl)(methyl)amino)benzoyl)-N5-(8-((2-(2,6-dioxopiperidin-3-yl)-1,3-dioxoisoindolin-4-yl)amino)octyl)-L-glutaminate] | −26.8 ±22.7% | cellular dUMP levels (HBL-1 cells [4]): only a modest increase; purine nucleotides ATP and GTP relative to untreated control (HBL-1 cells [4]): decreased; time of maximum DHFR-HiBiT depletion (DHFR-HiBiT; HBL-1 cells, time course 5 to 72 h): 24 h; change of cellular DHFR by proteomics (cellular DHFR): significant degradation of cellular DHFR; effect on cell viability between parental (MTX^S) and MTX^R HBL-1 cell lines [6]: unchanged; DHFR level by western blot (DHFR; 24 h, HBL-1, HEK-293, Jurkat, MOLT-4, DND-41, TALL-5 cells): consistently able to degrade DHFR across this cell panel at sub-micromolar concentrations; DHFR degradation by western blot in MTX^R cells (DHFR; MTX^R HBL-1 cells): remained capable of degrading DHFR in the MTX^R cells
